Assay results as given in ChEMBL document CHEMBL1926616, “Design, synthesis and biological evaluation of novel glycosylated diphyllin derivatives as topoisomerase II inhibitors” (Eur J Med Chem, 2012).
Active and inactive are the calls of the source. No cut-off for these calls is given here.

Assays:
[1] = system: HCT-116; experiment: Cytotoxicity against human HCT116 cells after 72 hrs by sulforhodamine B and MTT assay; type: functional, cell-based; conditions: HCT-116, 72 h
In short: (§1)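 Log-phase cells were plated overnight and exposed for 72 h to a 5-concentration gradient, in triplicate wells. SRB arm: 10% cold TCA fixation for 1 h at 4 °C, 4 mg/ml SRB in 1% acetic acid for 15 min, dye dissolved in 10 mM Tris-HCl, read at 520 nm. MTT arm: 5 mg/mL MTT for 4 h at 37 °C, SDS-isobutanol-HCl solubilisation for 12–20 h, read at 570 nm. IC50 by Logit method from at least 3 independent tests.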

[2] = system: K562; experiment: Cytotoxicity against human K562 cells after 72 hrs by sulforhodamine B and MTT assay; type: functional, cell-based; conditions: K562, 72 h
In short: (§2)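 Log-phase cells were seeded, preincubated (overnight for SRB, 24 h for MTT), then given a five-concentration gradient in triplicate wells for 72 h. For MTT, reagent was added for 4 h at 37 °C, solubilized in SDS-isobutanol-HCl for 12-20 h, and read at 570 nm. IC50 was derived by the Logit method from at least 3 independent tests.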

[3] = system: MCF7; experiment: Cytotoxicity against human MCF7 cells after 72 hrs by sulforhodamine B and MTT assay; type: functional, cell-based; conditions: MCF7, 72 h; in short: as §1
[4] = system: KB; experiment: Cytotoxicity against vincristine-selected multi drug-resistant human KB cells after 72 hrs by sulforhodamine B and MTT assay; type: functional, cell-based; in short: as §2
[5] = system: K562; experiment: Resistance index, ratio of IC50 for adriamycin-selected multi drug-resistant human K562 cells to IC50 for human K562 cells; type: functional
In short: (§3)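 Resistance factor is the IC50 in the resistant line divided by the IC50 in the parental line. Both IC50s come from 72 h SRB/MTT growth-inhibition assays, derived by the Logit method from at least 3 independent tests.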

[6] = system: KB; experiment: Cytotoxicity against human KB cells after 72 hrs by sulforhodamine B and MTT assay; type: functional, cell-based; in short: as §1
[7] = system: K562; experiment: Cytotoxicity against adriamycin-selected multi drug-resistant human K562 cells after 72 hrs by sulforhodamine B and MTT assay; type: functional, cell-based; conditions: K562, 72 h; in short: as §2
[8] = target: DNA topoisomerase 2-alpha (Homo sapiens) (UniProt P11388); experiment: Inhibition of human topoisomerase 2-mediated decatenation of kinetoplast DNA at 100 uM after 15 mins by agarose gel electrophoresis
DNA topoisomerase 2-alpha (Homo sapiens), sequence (P11388 whole entry): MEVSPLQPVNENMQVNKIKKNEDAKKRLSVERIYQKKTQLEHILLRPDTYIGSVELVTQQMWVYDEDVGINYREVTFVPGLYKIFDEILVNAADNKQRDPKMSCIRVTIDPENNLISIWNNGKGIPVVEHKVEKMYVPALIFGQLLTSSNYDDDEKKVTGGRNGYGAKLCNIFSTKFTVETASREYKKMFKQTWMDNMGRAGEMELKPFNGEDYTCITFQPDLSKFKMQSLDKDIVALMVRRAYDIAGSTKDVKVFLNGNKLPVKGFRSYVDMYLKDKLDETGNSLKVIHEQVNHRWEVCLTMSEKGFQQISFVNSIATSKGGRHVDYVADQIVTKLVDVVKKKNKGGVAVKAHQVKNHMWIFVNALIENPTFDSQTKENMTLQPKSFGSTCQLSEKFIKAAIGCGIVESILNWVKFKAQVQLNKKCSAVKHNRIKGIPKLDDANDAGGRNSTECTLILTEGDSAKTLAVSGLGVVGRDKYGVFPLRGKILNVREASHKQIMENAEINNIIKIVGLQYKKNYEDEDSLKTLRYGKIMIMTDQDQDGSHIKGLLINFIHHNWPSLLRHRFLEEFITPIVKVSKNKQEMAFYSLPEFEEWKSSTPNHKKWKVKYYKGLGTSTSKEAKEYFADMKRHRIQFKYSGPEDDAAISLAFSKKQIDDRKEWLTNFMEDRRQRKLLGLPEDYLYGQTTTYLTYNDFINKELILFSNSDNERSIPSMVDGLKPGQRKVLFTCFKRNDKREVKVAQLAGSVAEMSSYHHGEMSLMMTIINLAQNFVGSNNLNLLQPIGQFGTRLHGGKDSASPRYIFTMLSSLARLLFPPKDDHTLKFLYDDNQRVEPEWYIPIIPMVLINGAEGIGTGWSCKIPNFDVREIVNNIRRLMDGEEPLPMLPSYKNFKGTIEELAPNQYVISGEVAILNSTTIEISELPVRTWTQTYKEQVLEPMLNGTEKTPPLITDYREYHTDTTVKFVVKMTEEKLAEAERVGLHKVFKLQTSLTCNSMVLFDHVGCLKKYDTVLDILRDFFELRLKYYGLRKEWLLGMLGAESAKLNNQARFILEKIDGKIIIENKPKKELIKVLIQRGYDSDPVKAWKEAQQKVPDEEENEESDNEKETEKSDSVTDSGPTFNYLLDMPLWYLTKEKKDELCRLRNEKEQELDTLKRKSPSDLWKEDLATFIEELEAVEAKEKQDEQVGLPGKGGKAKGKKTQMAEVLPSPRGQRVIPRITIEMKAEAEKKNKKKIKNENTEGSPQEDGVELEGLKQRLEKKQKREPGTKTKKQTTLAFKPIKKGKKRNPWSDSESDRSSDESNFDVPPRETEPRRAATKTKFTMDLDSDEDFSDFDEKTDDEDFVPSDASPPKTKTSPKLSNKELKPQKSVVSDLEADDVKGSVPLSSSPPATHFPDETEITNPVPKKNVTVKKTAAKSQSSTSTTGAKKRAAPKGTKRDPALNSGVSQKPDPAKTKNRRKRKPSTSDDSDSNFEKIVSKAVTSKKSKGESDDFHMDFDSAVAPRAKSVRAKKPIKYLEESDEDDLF
In short: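 ATP-dependent kDNA decatenation by 1 unit Topo II in 50 mM Tris-HCl pH 7.7, 50 mM KCl, 5 mM MgCl2, 1 mM ATP, 0.5 mM DTT, 0.5 mM EDTA and BSA, run for 15 min at 37 °C. Stopped with 10% SDS, then run on 1% agarose in TAE at 4 V/cm for 1 h and stained with ethidium bromide.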

[9] = system: KB; experiment: Resistance index, ratio of IC50 for vincristine-selected multi drug-resistant human KB cells to IC50 for human KB cells; type: functional; in short: as §3
[10] = system: HL-60; experiment: Cell cycle arrest in human HL60 cells assessed as accumulation at G2/M phase at 1 to 10 uM using propidium iodide stain by FACS-flow cytometry; type: functional, cell-based; conditions: TDE = time-dependent effect
[11] = system: HL-60; experiment: Cell cycle arrest in human HL60 cells assessed as accumulation at S phase at 10 uM after 24 hrs using propidium iodide stain by FACS-flow cytometry (reference value: 38.4%); type: functional
[12] = system: HCT-116; experiment: Cell cycle arrest in human HCT116 cells assessed as accumulation at G0/G1 phase at 1 to 10 uM using propidium iodide stain by FACS-flow cytometry; type: functional, cell-based; conditions: TDE = time-dependent effect
[13] = system: HL-60; experiment: Cell cycle arrest in human HL60 cells assessed as accumulation at G0/G1 phase at 1 to 10 uM using propidium iodide stain by FACS-flow cytometry; type: functional, cell-based; conditions: TDE = time-dependent effect
[14] = system: HL-60; experiment: Induction of apoptosis in human HL60 cells assessed as DNA fragmentation at 10 uM after 36 hrs by gel electrophoresis; type: functional, cell-based
In short: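 HL-60 cells were seeded and exposed to compound for 36 h. Harvested cells were lysed with an equal volume of 1.2% SDS, and the fragmented DNA was extracted and resolved by gel electrophoresis.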

[15] = system: HCT-116; experiment: Cell cycle arrest in human HCT116 cells assessed as accumulation at G2/M phase at 1 to 10 uM after 24 hrs using propidium iodide stain by FACS-flow cytometry; type: functional, cell-based
[16] = system: HCT-116; experiment: Cell cycle arrest in human HCT116 cells assessed as accumulation at G2/M phase after 24 hrs using propidium iodide stain by FACS-flow cytometry; type: functional, cell-based
[17] = system: HL-60; experiment: Cell cycle arrest in human HL60 cells assessed as accumulation at S phase at 1 uM after 24 hrs using propidium iodide stain by FACS-flow cytometry (reference value: 38.4%); type: functional
[18] = system: HL-60; experiment: Cell cycle arrest in human HL60 cells assessed as accumulation at G2/M phase at 10 uM after 24 hrs using propidium iodide stain by FACS-flow cytometry (reference value: 22.6%); type: functional
[19] = system: HL-60; experiment: Cell cycle arrest in human HL60 cells assessed as accumulation at G2/M phase at 1 uM after 24 hrs using propidium iodide stain by FACS-flow cytometry (reference value: 22.6%); type: functional
[20] = system: HL-60; experiment: Cell cycle arrest in human HL60 cells assessed as accumulation at G0/G1 phase at 10 uM after 24 hrs using propidium iodide stain by FACS-flow cytometry (reference value: 39%); type: functional
[21] = system: HCT-116; experiment: Cell cycle arrest in human HCT116 cells assessed as accumulation at G0/G1 phase after 24 hrs using propidium iodide stain by FACS-flow cytometry; type: functional, cell-based
[22] = system: HL-60; experiment: Cell cycle arrest in human HL60 cells assessed as accumulation at G2/M phase after 24 hrs using propidium iodide stain by FACS-flow cytometry; type: functional, cell-based
[23] = system: HL-60; experiment: Cell cycle arrest in human HL60 cells assessed as accumulation at G0/G1 phase after 24 hrs using propidium iodide stain by FACS-flow cytometry; type: functional, cell-based
[24] = system: HCT-116; experiment: Cell cycle arrest in human HCT116 cells assessed as accumulation at G0/G1 phase at 1 to 10 uM after 24 hrs using propidium iodide stain by FACS-flow cytometry; type: functional, cell-based
[25] = system: HL-60; experiment: Cell cycle arrest in human HL60 cells assessed as accumulation at G0/G1 phase at 1 uM after 24 hrs using propidium iodide stain by FACS-flow cytometry (reference value: 39%); type: functional
[26] = system: HCT-116; experiment: Cell cycle arrest in human HCT116 cells assessed as accumulation at G2/M phase at 1 to 10 uM using propidium iodide stain by FACS-flow cytometry; type: functional, cell-based; conditions: TDE = time-dependent effect

| SMILES | IC50 [1] [µM] | IC50 [3] [µM] | IC50 [4] [µM] | IC50 [6] [µM] | inhibition [8] | Ratio IC50 [9] | other results |
| --- | --- | --- | --- | --- | --- | --- | --- |
| COc1cc2c(O)c3c(c(-c4ccc5c(c4)OCO5)c2cc1OC)C(=O)OC3 [DIPHYLLIN] | 3.54 | 0.54 | 3.15 | 0.78 | Active | 4 | IC50 [2]: 1.67 µM; Ratio IC50 [5]: 14.1; IC50 [7]: 23.5 µM |
| COC[C@H]1O[C@@H](Oc2c3c(c(-c4ccc5c(c4)OCO5)c4cc(OC)c(OC)cc24)C(=O)OC3)[C@H](O)[C@@H](O)[C@@H]1O | > 10 | > 10 |  | 4.5 | inactive |  |  |
| COc1cc2c(O[C@@H]3OC[C@H](O)[C@H](O)[C@H]3O)c3c(c(-c4ccc5c(c4)OCO5)c2cc1OC)C(=O)OC3 [ACUTISSIMALIGNAN A] | > 10 | > 10 |  | 6.88 | inactive |  |  |
| COc1cc2c(O[C@@H]3O[C@@H]4COC(C)(C)O[C@H]4[C@H](O)[C@H]3O)c3c(c(-c4ccc5c(c4)OCO5)c2cc1OC)C(=O)OC3 | 0.043 | 0.053 |  | 0.01 | Active |  |  |
| COC[C@H]1O[C@@H](Oc2c3c(c(-c4ccc5c(c4)OCO5)c4cc(OC)c(OC)cc24)C(=O)OC3)[C@H](O)[C@@H](O)[C@H]1O | > 10 | > 10 |  | 4.1 | inactive |  |  |
| CC[C@]1(O)C[C@H]2CN(CCc3c([nH]c4ccccc34)[C@@](C(=O)OC)(c3cc4c(cc3OC)N(C=O)[C@H]3[C@@](O)(C(=O)OC)[C@H](OC(C)=O)[C@]5(CC)C=CCN6CC[C@]43[C@@H]65)C2)C1 [VINCRISTINE] |  |  | 1.61 | 0.003 |  | 536.7 |  |
| COc1cc2c(O[C@@H]3O[C@H](C)[C@@H](OC(C)=O)[C@H](OC(C)=O)[C@H]3OC(C)=O)c3c(c(-c4ccc5c(c4)OCO5)c2cc1OC)C(=O)OC3 | 0.27 | 0.38 | 1.32 | 0.44 | Active | 3 | Activity [10]: tde; Activity [11]: 19.3%; Activity [12]: tde; Activity [13]: tde; Activity [14]: Active; IC50 [2]: 0.808 µM; Activity [15]: Active; Activity [16]: Dose-dependent effect; Activity [17]: 36.3%; Activity [18]: 25.7%; Activity [19]: 17.4%; Activity [20]: 55%; Activity [21]: Dose-dependent effect; Ratio IC50 [5]: 9.5; Activity [22]: Dose-dependent effect; IC50 [7]: 7.66 µM; Activity [23]: Dose-dependent effect; Activity [24]: Active; Activity [25]: 46.4%; Activity [26]: tde |
| COc1cc2c(O[C@@H]3O[C@H](CO)[C@H](O)[C@H](O)[C@H]3O)c3c(c(-c4ccc5c(c4)OCO5)c2cc1OC)C(=O)OC3 | > 10 | 4.11 |  | 4.89 | inactive |  |  |
